The text below walks through data of ChEMBL document CHEMBL5512625, “Design, synthesis, and biological evaluation of first-in-class indomethacin-based PROTACs degrading SARS-CoV-2 main protease and with broad-spectrum antiviral activity” (Eur J Med Chem, 2024).

In brackets after ≈: the same amount, converted by molar mass. Activity calls are given as the source filed them. No cut-off for these calls is given here. Bounds are passed on as bounds.

A short description of data set [1]: Cytotoxicity against African green monkey Vero cells assessed as reduction in cell viability incubated for 72 hrs by MTT assay. Particulars: chlorocebus sabaeus. The data set is classed as toxicity, cell-based. (In general: Formazan colour is commonly taken as a measure of viable cells.)
The nature of data set [2]: Cytotoxicity against human MRC5 cells assessed as reduction in cell viability incubated for 72 hrs by MTT assay. The format is toxicity, cell-based.
The test system of data set [3] is SARS-CoV-2. Briefly: Antiviral activity against SARS CoV-2 NL/2020 infected in African green monkey Vero E6 cells incubated for 3 days by plaque reduction assay. The format is functional, organism-based. Conditions: Severe acute respiratory syndrome coronavirus 2, NL/2020, Vero C1008, 72 h. Background: Plaques are areas of infected cells; plaque reduction assays count them against a control.

Data set [4] in a line: Kinetic solubility in universal buffer incubated for 90 mins by microplate shaker method. The data set is classed as physicochemical. Conditions: for solubility kinetic at 1.5 h: universal buffer, read-out: Kinetic_solubility; for Kinetic_solubility: buffer, 1.5 h, BLD = below limit of detection. In short, it runs like this:
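Universal buffer (45 mM each ethanolamine, NaH2PO4 and sodium acetate) at pH 7.4; compound at 100 µM final, 5% DMSO. Shaken 90 min at 25 °C, vacuum-filtered, filtrate diluted with ACN/DMSO. UV absorbance at λmax quantified against an external calibration curve (3.13–100 µM); result corrected by ×1.25.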

The subject of data set [5] is Human coronavirus 229E. Briefly: Antiviral activity against HCoV-229E infected in human MRC5 cells incubated for 3 days by plaque reduction assay. The data set is classed as functional, organism-based. Particulars: MRC5, 72 h.
Data set [6] relates to HEK-293T. In words: Downregulation of PGES-2 level in HEK293T cells at 25 uM incubated for 2 to 8 hrs by Western blot analysis. The data set is classed as functional, cell-based. Conditions: Homo sapiens, time 2-8 hrs. A digest of the protocol: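 Uninfected 293T cells treated at 25 µM or with 0.1% DMSO and harvested at several times after treatment. Western blot with anti-PGES-2 antibody; β-actin as loading control.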
Background: Immunoblotting shows a protein as a band on a membrane.

The subject of data set [7] is Human coronavirus OC43. Briefly: Antiviral activity against HCoV-OC43 infected in human MRC5 cells incubated for 3 days by plaque reduction assay. The data set is classed as functional, organism-based. Particulars: Betacoronavirus 1, MRC5, 72 h.
Data set [8] is described as follows: Metabolic stability in human liver microsomes assessed as half life measured upto 60 mins by LC/MS-MS analysis. The data set is classed as ADME, Microsome. In short, it runs like this: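 Compound at 10 µM (0.1% DMSO) pre-incubated 5 min at 37 °C with human liver microsomes (0.5 mg/mL, 10-donor pool) in 0.1 M phosphate pH 7.4. Reaction started with 1 mM NADPH. Samples at 0, 5, 15, 30 and 60 min, quenched in cold acetonitrile with labetalol, analysed by LC-MS/MS; n=3.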

Data set [9] deals with MRC5. Briefly: Downregulation of PGES-2 level in human MRC5 cells infected with HCoV-229E at 25 uM pre-infected for 90 mins followed by removal of viral inoculum and subsequent addition of compound measured after 24 hrs post-infection. The format is functional, cell-based. Conditions: time 1350.0 min.
The subject of data set [10] is Vero C1008. In words: Downregulation of PGES-2 level in African green monkey Vero E6 cells infected with SARS CoV-2 at 25 uM pre-infected for 90 mins followed by removal of viral inoculum and subsequent addition of compound measured after 24 hrs post-infection. The data set is classed as functional, cell-based. Particulars: Chlorocebus sabaeus, time 1350.0 min.
The nature of data set [11]: Chemical stability of compound in DMEM at pH 7.4 assessed as compound remaining at 1 uM measured after 24 hrs by LC-MS analysis. The format is physicochemical. Conditions: read-out: Stability. A digest of the protocol: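 Compound at 1 and 10 µM (0.1% DMSO) incubated at 37 °C in DMEM pH 7.4 with 10% FBS and penicillin/streptomycin. Samples at 0 and 24 h, quenched in cold acetonitrile with labetalol internal standard, analysed by LC-MS/MS; duplicates.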

Data set [12] relates to MRC5. Briefly: Downregulation of PGES-2 level in human MRC5 cells infected with HCoV-OC43 at 25 uM pre-infected for 90 mins followed by removal of viral inoculum and subsequent addition of compound measured after 48 hrs post-infection. The format is functional, cell-based. Conditions: time 2790.0 min. A digest of the protocol: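 MRC-5 cells infected with HCoV-OC43 for 90 min at 37 °C; inoculum removed, then treated at 25 µM or with 0.1% DMSO. Whole-cell lysates collected 48 h p.i. and blotted for PGES-2, normalised to β-actin.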

Data set [13] deals with SARS-CoV-2. Briefly: Antiviral activity against SARS CoV-2 infected in human Calu-3 cells measured after 36 hrs. The format is functional, organism-based. Particulars: Severe acute respiratory syndrome coronavirus 2, Calu-3, 36 h.
A short description of data set [14]: Cytotoxicity against human Calu-3 cells incubated for 72 hrs by MTT assay. The format is toxicity, cell-based.
Data set [15] concerns the target von Hippel-Lindau disease tumor suppressor-SARS-Cov-2 polyprotein (Severe acute respiratory syndrome coronavirus 2, UniProt P40337+P0DTD1). Briefly: PROTAC activity at human VHL/virus-expressed MPro in human Calu-3 cells infected with SARS CoV-2 assessed as protein degradation incubated for 48 hrs by Western blot analysis. The format is cell-based.
In data set [16] the target is Replicase polyprotein 1ab (Severe acute respiratory syndrome coronavirus 2, UniProt P0DTD1). In words: Binding affinity to NT650-labeled recombinant SARS CoV-2 MPro assessed as protein stability by measuring dissociation constant by MST analysis.
Data set [17] concerns Vero C1008. In words: Cytotoxicity against African green monkey Vero E6 cells assessed as reduction in cell viability incubated for 72 hrs by Alamar blue assay. Particulars: chlorocebus sabaeus, vero c1008, 72 h. The data set is classed as toxicity, cell-based.
For data set [18], the system named is SARS-CoV-2. In words: Antiviral activity against SARS CoV-2 infected in African green monkey Vero E6 cells assessed as reduction in viral replication by plaque reduction assay. The format is functional, organism-based. Conditions: Severe acute respiratory syndrome coronavirus 2.
Data set [19] has as its system SARS-CoV-2. In words: Antiviral activity against SARS CoV-2 NL/2020. The format is functional, organism-based. Particulars: Severe acute respiratory syndrome coronavirus 2, NL/2020.
Data set [20] in a line: Cytotoxicity against African green monkey Vero cells. The format is toxicity, cell-based. Particulars: chlorocebus sabaeus.

Sequence of von Hippel-Lindau disease tumor suppressor-SARS-Cov-2 polyprotein (P40337 whole entry, other chains not shown): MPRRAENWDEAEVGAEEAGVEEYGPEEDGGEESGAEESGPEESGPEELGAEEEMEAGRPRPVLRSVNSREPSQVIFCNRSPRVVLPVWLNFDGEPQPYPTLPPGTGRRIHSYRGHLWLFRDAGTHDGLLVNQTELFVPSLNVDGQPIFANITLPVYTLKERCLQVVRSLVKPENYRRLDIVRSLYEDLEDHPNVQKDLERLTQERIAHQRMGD

Take `COc1ccc2c(c1)c(CC(=O)N1CCN(CCOCCOCC(=O)N[C@H](C(=O)N3C[C@H](O)C[C@H]3C(=O)N[C@@H](C)c3ccc(-c4scnc4C)cc3)C(C)(C)C)CC1)c(C)n2C(=O)c1ccc(Cl)cc1`: the CC50 at 72 h in data set [1] was above 125 µM; in [2] it was 22 µM. In [3], this molecule had an EC50 above 25 µM. For the same molecule, the solubility kinetic at 1.5 h in data set [4] is 7.7 µM (≈ 7.69 µg/mL).
For `COc1ccc2c(c1)c(CC(=O)N1CCN(CC(=O)N[C@H](C(=O)N3C[C@H](O)C[C@H]3C(=O)N[C@@H](C)c3ccc(-c4scnc4C)cc3)C(C)(C)C)CC1)c(C)n2C(=O)c1ccc(Cl)cc1`, the EC50 in [5] was determined as 6.5 µM; in data set [7] it was 1.6 µM; in data set [3] it was 10.8 µM; in data set [13] it was 0.89 µM. In addition, the CC50 at 72 h in data set [1], in data set [2] and in [14] was above 125 µM throughout. Further, the result in data set [6], in [9], in data set [10] and in [12] was inactive. The half-life in [8] is above 1 h. Moreover, the remaining at 24 h, 1 µM in data set [11] is above 70%. In data set [4], the Kinetic_solubility entry is “Bld”. Further, the DC50 in data set [15] was 1.34 µM.
Consider `COc1ccc2c(c1)c(CC(=O)O)c(C)n2C(=O)c1ccc(Cl)cc1` [INDOMETHACIN], for which the Kd in data set [16] is 129 µM.
On to `COc1ccc2c(c1)c(CC(=O)N1CCN(CC(=O)N[C@H](C(=O)N3C[C@@H](O)C[C@H]3C(=O)N[C@@H](C)c3ccc(-c4scnc4C)cc3)C(C)(C)C)CC1)c(C)n2C(=O)c1ccc(Cl)cc1`, for which the Activity entry in data set [17] is “Toxic”.
Regarding `COc1ccc2c(c1)c(CC(=O)NCCCCNc1cc3c(cc1F)C(=O)N(C1CCC(=O)NC1=O)C3=O)c(C)n2C(=O)c1ccc(Cl)cc1` (stereo not drawn), the CC50 at 72 h in data set [1] is above 125 µM. Further, the 50% effective concentration (EC50) in data set [3] was above 25 µM.
As for `COc1ccc2c(c1)c(CC(=O)NCCN1CCN(C(=O)CCC(=O)N[C@H](C(=O)N3C[C@H](O)C[C@H]3C(=O)N[C@@H](C)c3ccc(-c4scnc4C)cc3)C(C)(C)C)CC1)c(C)n2C(=O)c1ccc(Cl)cc1`, the CC50 at 72 h in [1] is above 250 µM. For the same molecule, the outcome in data set [6], in data set [9], in data set [10] and in [12] was inactive. Also, the half-life in data set [8] is above 1 h. In addition, in data set [11], the remaining at 24 h, 1 µM is above 70%. Further, the solubility kinetic at 1.5 h in data set [4] stood at 6 µM (≈ 5.97 µg/mL).
For the molecule `COc1ccc2c(c1)c(CC(=O)NCCCCCCC(=O)N[C@H](C(=O)N1C[C@H](O)C[C@H]1C(=O)N[C@@H](C)c1ccc(-c3scnc3C)cc1)C(C)(C)C)c(C)n2C(=O)c1ccc(Cl)cc1`, the CC50 at 72 h in [1] was above 200 µM; in data set [2], above 250 µM. In addition, the result in data set [6], in data set [9], in data set [10] and in data set [12] was inactive. Besides, the Kinetic_solubility result in data set [4] was “Bld”.
Turning to `COc1ccc2c(c1)c(CC(=O)NCCN1CCN(CCOCCOCC(=O)N[C@H](C(=O)N3C[C@H](O)C[C@H]3C(=O)N[C@@H](C)c3ccc(-c4scnc4C)cc3)C(C)(C)C)CC1)c(C)n2C(=O)c1ccc(Cl)cc1`, the CC50 at 72 h was above 125 µM in data set [1] and 12.3 µM in data set [2]. The molecule further returned an EC50 in [3] above 25 µM. Further, the solubility kinetic at 1.5 h in [4] turned out to be 26 µM (≈ 27.1 µg/mL).
As to `COc1ccc2c(c1)c(CC(=O)NCCCN1CCN(CCCNC(=O)CCC(=O)N[C@H](C(=O)N3C[C@H](O)C[C@H]3C(=O)N[C@@H](C)c3ccc(-c4scnc4C)cc3)C(C)(C)C)CC1)c(C)n2C(=O)c1ccc(Cl)cc1`, the figures for the EC50 in data set [5], in data set [7] and in data set [3] were above 25 µM, 16 µM and above 25 µM, respectively. For the same molecule, the 50% cytotoxic concentration (CC50) at 72 h in data set [1] and in [2] was above 125 µM in each case. Further, in data set [4], the solubility kinetic at 1.5 h was 9.4 µM (≈ 10 µg/mL).
As to `COc1ccc2c(c1)c(CC(=O)N1CCN(CCC(=O)N[C@H](C(=O)N3C[C@H](O)C[C@H]3C(=O)N[C@@H](C)c3ccc(-c4scnc4C)cc3)C(C)(C)C)CC1)c(C)n2C(=O)c1ccc(Cl)cc1`, the CC50 at 72 h in [1] was above 125 µM; in data set [2] it was 13.5 µM. Further, the EC50 in [3] is above 25 µM. In addition, the Kinetic_solubility entry in data set [4] was “Bld”.
Turning to `COc1ccc2c(c1)c(CC(=O)NCCCCCCNc1cc3c(cc1F)C(=O)N(C1CCC(=O)NC1=O)C3=O)c(C)n2C(=O)c1ccc(Cl)cc1` (stereo not drawn), the CC50 at 72 h in data set [1] is above 125 µM. Moreover, the EC50 in data set [3] is above 25 µM.
On to `COc1ccc2c(c1)c(CC(=O)NCCN1CCN(C(=O)CCC(=O)N[C@H](C(=O)N3C[C@@H](O)C[C@H]3C(=O)N[C@@H](C)c3ccc(-c4scnc4C)cc3)C(C)(C)C)CC1)c(C)n2C(=O)c1ccc(Cl)cc1`, for which the outcome in data set [18] was inactive.
In data set [19], `CC(C)(C)NC(=O)N[C@H](C(=O)N1C[C@H]2[C@@H]([C@H]1C(=O)NC(CC1CCC1)C(=O)C(N)=O)C2(C)C)C(C)(C)C` (stereo partly drawn) [BOCEPREVIR] came in with an EC50 of 22 µM. The CC50 in data set [20] is above 500 µM.
`COc1ccc2c(c1)c(CC(=O)NCCCCCCCCCCNc1cc3c(cc1F)C(=O)N(C1CCC(=O)NC1=O)C3=O)c(C)n2C(=O)c1ccc(Cl)cc1` (stereo not drawn): in [1], the CC50 at 72 h is above 125 µM. Further, the EC50 in data set [3] was above 25 µM.
On to `COc1ccc2c(c1)c(CC(=O)N1CCN(CCCCCC(=O)N[C@H](C(=O)N3C[C@H](O)C[C@H]3C(=O)N[C@@H](C)c3ccc(-c4scnc4C)cc3)C(C)(C)C)CC1)c(C)n2C(=O)c1ccc(Cl)cc1`, for which the CC50 at 72 h in [1] is above 125 µM; in [2], 20 µM. This molecule yielded an EC50 in [3] above 25 µM. The Kinetic_solubility result in data set [4] is on record as “Bld”.

What is called CC50 is the concentration that lowers cell viability or growth by half. As usually defined, the EC50 is the midpoint of the concentration-response curve. Usually half-life stands for how long it takes for the measured level to halve. What is called DC50 is the midpoint of the concentration-degradation curve. A word on the Kd: it is the equilibrium constant for the complex coming apart.
